Experiments:
Type in all cases: functional, cell-based
A549 = assay: Antiproliferative activity against human A549 cells after 48 hrs by sulforhodamine B assay; settings: A549, 48 h
Summary of the method: (§1)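 Cells grown in DMEM with 10% FBS at 37 °C under 5% CO2. Plated cells were allowed 24 h before drug, then exposed continuously for 48 h at 0.01, 0.1, 1, 10 and 100 μM. Monolayers were fixed with cold 10% TCA for 1 h at 4 °C and stained with 0.057% SRB in 1% acetic acid for 30 min. Bound dye was read at 510 nm. IC50 is the 50% growth-inhibitory concentration, using time-zero and control readings.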

HeLa = assay: Antiproliferative activity against human HeLa cells after 48 hrs by sulforhodamine B assay; summary of the method: as §1
MDA-MB-231 = assay: Antiproliferative activity against human MDA-MB-231 cells after 48 hrs by sulforhodamine B assay; settings: MDA-MB-231, 48 h; summary of the method: as §1
MIA PaCa-2 = assay: Antiproliferative activity against human MIAPaCa2 cells after 48 hrs by sulforhodamine B assay; settings: MIA PaCa-2, 48 h; summary of the method: as §1

Structure (SMILES) | IC50 (A549) [µM] | IC50 (HeLa) [µM] | IC50 (MDA-MB-231) [µM] | IC50 (MIA PaCa-2) [µM]
COc1cc(C(=O)/C=C\Nc2ccc(-c3nc4cc(OC)c(OC)c(OC)c4s3)cc2)c(Br)c(OC)c1OC | 13.6 | 6.6 | 15.6 | 23.2
COc1ccc(C(=O)/C=C\Nc2ccc(-c3nc4cc(OC)c(OC)c(OC)c4s3)cc2)cc1F | 15.5 | 7.3 | 16.5 | 19.4
COc1ccc2nc(-c3ccc(N/C=C\C(=O)c4cc(OC)c(OC)c(OC)c4Br)c(C)c3)sc2c1 | 6.4 | 13.4 | 9.4 | 23.4
COc1cc(C(=O)/C=C\Nc2ccc(-c3nc4cc(OC)c(OC)c(OC)c4s3)cc2C)cc(OC)c1OC | 23.3 | 11.1 | 12.9 | 22.8
COc1ccc2nc(-c3ccc(N/C=C\C(=O)c4ccc(OC)c([N+](=O)[O-])c4)cc3)sc2c1 | 13.6 | 17.6 | 17.6 | 23.6
COc1ccc2nc(-c3ccc(N/C=C\C(=O)c4cc(OC)c(OC)c([N+](=O)[O-])c4)cc3)sc2c1 | 21.6 | 16.1 | 7.61 | 25.6
COc1cc(OC)c2sc(-c3ccc(N/C=C\C(=O)c4cc(OC)c(OC)c(OC)c4Br)c(C)c3)nc2c1 | 14 | 14.7 | 17.3 | 16
COc1cc(C(=O)/C=C\Nc2ccc(-c3nc4cc(OC)c(OC)c(OC)c4s3)cc2C)cc([N+](=O)[O-])c1OC | 17.4 | 13.1 | 12.8 | 22
COc1ccc(C(=O)/C=C\Nc2ccc(-c3nc4cc(OC)c(OC)c(OC)c4s3)cc2)cc1O | 23 | 14.1 | 18.1 | 32.8
COc1ccc(C(=O)/C=C\Nc2ccc(-c3nc4cc(OC)c(OC)c(OC)c4s3)cc2)cc1[N+](=O)[O-] | 21.2 | 11.4 | 17.1 | 15.9
COc1cc(C(=O)/C=C\Nc2ccc(-c3nc4cc(OC)c(OC)c(OC)c4s3)cc2C)c(Br)c(OC)c1OC | 10.3 | 14.3 | 7.3 | 24.3
COc1cc(OC)c2sc(-c3ccc(N/C=C\C(=O)c4cc(OC)c(OC)c([N+](=O)[O-])c4)cc3)nc2c1 | 13 | 19 | 3.06 | 12.7
COc1cc(C(=O)/C=C\Nc2ccc(-c3nc4cc(OC)c(OC)c(OC)c4s3)cc2)cc([N+](=O)[O-])c1OC | 11.8 | 7.8 | 9.8 | 15.8
COc1cc(OC)c2sc(-c3ccc(N/C=C\C(=O)c4cc(OC)c(OC)c(OC)c4Br)cc3)nc2c1 | 12 | 10.3 | 16.1 | 19
COc1ccc2nc(-c3ccc(N/C=C\C(=O)c4cc(OC)c(OC)c(OC)c4Br)cc3)sc2c1 | 6 | 8.02 | 11.1 | 14.7
COc1ccc2nc(-c3ccc(N/C=C\C(=O)c4cc(OC)c(OC)c([N+](=O)[O-])c4)c(C)c3)sc2c1 | 22.1 | 12.1 | 5.05 | 12
COc1ccc2nc(-c3ccc(N/C=C\C(=O)c4ccc(OC)c([N+](=O)[O-])c4)c(C)c3)sc2c1 | 13.6 | 17.6 | 17.6 | 23.6
COc1cc(OC)c2sc(-c3ccc(N/C=C\C(=O)c4cc(OC)c(OC)c(OC)c4)cc3)nc2c1 | 21.8 | 17.8 | 15.8 | 26.8
COc1cc(C(=O)/C=C\Nc2ccc(-c3nc4cc(OC)c(OC)c(OC)c4s3)cc2)cc(OC)c1OC | 15.5 | 5.3 | 16.5 | 29.1
COc1ccc2nc(-c3ccc(N/C=C\C(=O)c4cc(OC)c(OC)c(OC)c4)cc3)sc2c1 | 12.1 | 14.1 | 19.6 | 31.1
COc1cc(OC)c2sc(-c3ccc(N/C=C\C(=O)c4ccc(OC)c([N+](=O)[O-])c4)cc3)nc2c1 | 5.8 | 12.9 | 12.9 | 2.9
COc1ccc2nc(-c3ccc(N/C=C\C(=O)c4ccc(OC)c(O)c4)cc3)sc2c1 | 12.8 | 6.9 | 18.9 | 21.9
COc1ccc(C(=O)/C=C\Nc2ccc(-c3nc4cc(OC)c(OC)c(OC)c4s3)cc2C)cc1[N+](=O)[O-] | 9.1 | 13.4 | 12.4 | 23.4

Second part, the compound after the results:

IC50 (A549) [µM] | IC50 (HeLa) [µM] | IC50 (MDA-MB-231) [µM] | IC50 (MIA PaCa-2) [µM] | Structure (SMILES)
11.1 | 16.1 | 17 | 10 | COc1ccc2nc(-c3ccc(N/C=C\C(=O)c4cc(OC)c(OC)c(OC)c4)c(C)c3)sc2c1
10.6 | 12.1 | 7.61 | 11.6 | COc1cc(OC)c2sc(-c3ccc(N/C=C\C(=O)c4ccc(OC)c(O)c4)cc3)nc2c1
14.3 | 16.1 | 3.1 | 22.1 | COc1cc(OC)c2sc(-c3ccc(N/C=C\C(=O)c4ccc(OC)c(O)c4)c(C)c3)nc2c1
18 | 12 | 14 | 17 | COc1ccc2nc(-c3ccc(N/C=C\C(=O)c4ccc(OC)c(O)c4)c(C)c3)sc2c1
14.4 | 16.4 | 13.8 | 17 | COc1cc(OC)c2sc(-c3ccc(N/C=C\C(=O)c4cc(OC)c(OC)c(OC)c4)c(C)c3)nc2c1
15.4 | 11.4 | 12.4 | 15.4 | COc1ccc(C(=O)/C=C\Nc2ccc(-c3nc4cc(OC)c(OC)c(OC)c4s3)cc2C)cc1O
1.69 | 1.2 | 2.9 | 1.8 | COc1ccc(C(=O)/C=C\Nc2ccc(-c3nc4cc(OC)c(OC)c(OC)c4s3)cc2C)cc1F
5.3 | 7.3 | 6.7 | 4.3 | COc1cc(OC)c2sc(-c3ccc(N/C=C\C(=O)c4ccc(OC)c(F)c4)cc3)nc2c1
15.4 | 11.4 | 7.4 | 10.4 | COc1cc(OC)c2sc(-c3ccc(N/C=C\C(=O)c4cc(OC)c(OC)c([N+](=O)[O-])c4)c(C)c3)nc2c1
15.3 | 14.7 | 13.3 | 16.3 | COc1cc(OC)c2sc(-c3ccc(N/C=C\C(=O)c4ccc(OC)c(F)c4)c(C)c3)nc2c1
12.1 | 9.39 | 10.8 | 13.9 | COc1cc(OC)c2sc(-c3ccc(N/C=C\C(=O)c4ccc(OC)c([N+](=O)[O-])c4)c(C)c3)nc2c1

Reference: ChEMBL document CHEMBL4261486, “2-Arylaminobenzothiazole-arylpropenone conjugates as tubulin polymerization inhibitors” (Medchemcomm, 2017)
